This is a sample that favours compounds with a hit; in the whole collection about 1.5% have one here.
Tb MetRS inh = Trypanosoma brucei MetRS inhibition | 360,000 compounds, 0.4% hits | AID 624268 | purified T. brucei MetRS, ATP depletion, Kinase-Glo luminescence | inhibition, % at 11.9 µM;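 active = inhibition above a per-plate cutoff of the control wells' mean inhibition plus 3 SD, cut at about 5.5% in these data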;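 note: 0% = DMSO wells median and 100% = median of wells with control inhibitor compound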
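Material: T. brucei methionyl-tRNA synthetase, purified; reagent: substrates ATP, L-methionine and bulk Escherichia coli tRNA; dosing: 11.9 µM single point; timing: 15 min plus 2 h at 25 °C; detection: luminescence of leftover ATP; evaluation: % inhibition; control set: DMSO-only wells as low control; replicates: singlicate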
PKA-R2B activ = PKA-R2B complex activation; activation, % at 11.4 µM; AID 504700; PKA-R2B holoenzyme dissociation, Cy5-IP20 fluorescence polarization; R2B truncated from residue 108, S112A mutant; 0% DMSO only, 100% 113 µM cGMP; 340,000 compounds, 0.079% hits;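 active = activation above a cutoff set at the mean over all compounds plus 3 SD, cut at about 18% in these data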;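 note: higher means more holoenzyme dissociation and a rise in polarization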
Target sequence (P31323 whole entry, looked up, other chains not shown, the tested form may be a part): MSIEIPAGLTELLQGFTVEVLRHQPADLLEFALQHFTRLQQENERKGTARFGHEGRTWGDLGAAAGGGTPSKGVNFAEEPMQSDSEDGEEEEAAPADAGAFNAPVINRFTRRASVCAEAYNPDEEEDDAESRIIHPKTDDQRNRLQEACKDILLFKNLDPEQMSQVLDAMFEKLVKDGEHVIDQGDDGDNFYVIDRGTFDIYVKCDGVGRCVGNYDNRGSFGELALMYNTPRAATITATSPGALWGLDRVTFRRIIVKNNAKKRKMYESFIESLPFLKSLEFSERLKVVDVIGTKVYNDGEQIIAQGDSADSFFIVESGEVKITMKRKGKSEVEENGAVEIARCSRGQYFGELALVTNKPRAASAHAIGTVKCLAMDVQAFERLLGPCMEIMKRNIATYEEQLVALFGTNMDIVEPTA
PKA-R1A act = activates the PKA-R1A holoenzyme complex; P00514+P68181; PKA-R1A dissociation, Cy5-IP20 fluorescence polarization; scaled: DMSO 0%, 113 µM cGMP 100%; activation, % at 11.4 µM; 340,000 compounds, 0.083% hits; AID 504707;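 active = percent activation above the mean of all tested compounds plus 3 SD, cut at about 19% in these data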;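 note: higher means more PKAc released from R1A so a rise in polarization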
Cardio protect = myocardial damage modulation in H9c2 cells; H9c2 cardiomyocytes, H2O2 injury protection, ATPLite, 2 h; protection from H2O2 cell death, % at 20 µM; 360,000 compounds, 0.63% hits; AID 588492;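 active = compounds giving at least 50% protection of heart cells from peroxide-induced death in the single-dose screen, raw or plate-pattern-corrected value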;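 note: 0% = DMSO wells with peroxide and 100% = DMSO wells without peroxide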
Rin1 Abl inh = human Rin1-Abl interaction inhibition | P00519+Q13671 | TR-FRET Rin1/Abl binding, biochemical | inhibition, % at 7.35 µM | 360,000 compounds, 0.4% hits; in the data active = inhibition above about 5%, passing the limit was not always enough
R1A FP artifact = counter-screen for PKA-R1A activators: fluorescence polarization artifacts; shares compounds with PKA-R1A act; activation, % at 11.4 µM; 280 compounds, 7% hits; Cy5-IP20 peptide alone, fluorescence polarization artifact counterscreen;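 active = mean activation over triplicate runs exceeds the adjusted cutoff derived for the parent primary screen, cut at about 19% in these data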;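 note: no PKA protein present so any polarization rise reflects compound interference; 0% = tracer peptide mix alone and 100% = mix with added PKA catalytic subunit; higher means stronger polarization artifact and likely false positive in parent screen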
PKA-R1A confirm = PKA-R1A complex activation, confirmation | shares compounds with PKA-R1A act | Cy5-IP20 fluorescence polarization, PKA-R1A holoenzyme dissociation | activation, % at 11.4 µM | 280 compounds, 9% hits | AID 504800;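 active = mean activation over replicate wells exceeds the adjusted hit threshold taken from the earlier primary screen, cut at about 20% in these data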;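 note: 0% = holoenzyme mix with DMSO only and 100% = cGMP-activated control wells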
Numbers without * were called inactive; . = not tested or not shown.

SMILES | Tb MetRS inh | PKA-R2B activ | PKA-R1A act | Cardio protect | Rin1 Abl inh | R1A FP artifact | PKA-R1A confirm
Cc1cc(N2CCOCC2)nc2ccc(NC(=O)CCC(=O)N3CCN(c4cccc(C(F)(F)F)c4)CC3)cc12 | -0.6 | -2.1 | 1.6 | -3.6 | -3.1 | . | .
CCCC1=C(C(=O)OCC)C(c2sccc2C)n2ncnc2N1 (stereo unspecified) | 0.2 | 4.8 | 19.0* | 8.3 | -0.6 | 4.1 | 3.8
O=S(=O)(c1ccc(Br)s1)N1CCN(CCc2ccccc2)CC1 | -0.1 | -8.9 | 19.2* | -0.8 | 0.8 | 0.1 | 3.0
CCOC(=O)COc1ccc2c(c1)C(=O)CC(C)(C)O2 | -0.6 | 3.1 | 18.9* | 2.4 | -1.1 | -0.5 | -1.3
CCOc1cc(CNC(=O)CN2C(=O)c3ccccc3S2(=O)=O)ccc1OC | 0.7 | -6.4 | 18.7* | -6.1 | 2.3 | -1.5 | -0.4
CNC(=O)c1c(C)noc1C | 0.6 | 4.7 | -2.6 | 2.3 | -1.0 | . | .
CC(C)CC(C)NNC(=O)c1cc2ccccc2[nH]1 (stereo unspecified) | -0.3 | -3.2 | -6.2 | 0.4 | 0.4 | . | .
Cc1cc(C)n2nc(C(=O)OCC(=O)N3C(C)CCCC3C)nc2n1 (stereo unspecified) | -0.4 | 11.4 | 2.5 | 2.7 | 2.8 | . | .
CC1CCN(C(=O)CSc2nc3ccccc3c(=O)[nH]2)CC1 | -0.8 | 3.6 | 2.4 | 44.4 | 2.6 | . | .
CC(C)C(=O)Nc1c2c(nc3c1CCC3)CCCC2 | -0.8 | 4.9 | 23.9* | 15.1 | -0.1 | 3.3 | -0.1
O=C(NCc1ccco1)c1cccc2c1C(=O)c1ccc(N3CCC(N4CCCCC4)CC3)cc1S2(=O)=O | -0.7 | 5.8 | 19.6* | 12.3 | -10.9 | 3.5 | 1.3
COC(=O)c1c(NC(=S)Nc2ccccc2Cl)sc(C)c1C | 0.0 | -9.2 | 20.5* | -7.6 | -3.8 | 0.0 | 0.0
COc1cc(/C=N/NC(=O)c2ccc(COc3cc(C)ccc3C(C)C)cc2)cc(OC)c1O | -0.1 | -8.8 | 2.7 | 25.5 | -3.9 | . | .
COc1ccc(/C=C2\CCc3ccccc3C2=O)cc1OC | -0.6 | -0.5 | 3.8 | -4.0 | 0.3 | . | .
CCCCc1cc(=O)oc2cc(OCC(=O)N3CCOCC3)ccc12 | -1.1 | 0.6 | -9.8 | 0.4 | -1.4 | . | .
O=C(CNc1ccccc1)N/N=C/c1ccc([N+](=O)[O-])cc1 | -0.4 | -10.8 | 21.8* | -0.9 | -3.6 | -2.3 | 3.3
O=C(Nc1ccc(F)cc1F)c1ccco1 | -1.0 | 6.1 | 24.5* | -0.2 | -1.1 | 2.5 | 6.2
C[n+]1c(-c2ccccc2)cc2c(=Cc3ccc([N+](=O)[O-])cc3)c3ccccc3n21 | -0.1 | 8.3 | 5.4 | -15.0 | 6.8 | . | .
Oc1ccc2ccccc2c1/C=N/n1cnnc1 | -0.7 | 12.5 | 18.6* | 6.8 | -1.0 | 4.5 | 2.1
O=C(CNC(=O)[C@@H]1Cc2ccccc2CN1)Nc1ccc2c(c1)OCCO2 | -0.9 | 4.3 | 4.8 | -5.4 | -2.9 | . | .
O=C1N(C2CCCC2)C[C@@H]2C[C@@H](c3cccn3-c3ccccn3)N3CCC[C@@]123 | -0.5 | 5.0 | 20.5* | -5.2 | -0.3 | 1.8 | 2.0
CN(Cc1ccccc1)C(=O)C1CCN(S(=O)(=O)c2ccc(-n3cnnn3)cc2)CC1 | 0.3 | 9.5 | 20.7* | -1.8 | 1.6 | 3.3 | 2.5
Nc1ccc(C(=O)N2CCN(S(=O)(=O)c3ccc(Br)cc3)CC2)cc1[N+](=O)[O-] | -0.1 | 0.4 | -1.2 | 7.3 | -1.5 | . | .
Cc1cccc(/C=N/n2c(-c3cc(-c4ccccc4)n[nH]3)n[nH]c2=S)c1 | -0.3 | 4.3 | 18.8* | -6.0 | -6.4 | -2.9 | -2.1
Cc1c(C(=O)Nc2ccc(Oc3ccccc3)cc2)sc2nc3n(c(=O)c12)CCC3 | -0.5 | 0.8 | 20.8* | -24.1 | -4.3 | -1.6 | 0.0
SMILES | Tb MetRS inh | PKA-R2B activ | PKA-R1A act | Cardio protect | Rin1 Abl inh | R1A FP artifact | PKA-R1A confirm
O=C(N/N=C/c1cc([N+](=O)[O-])ccc1O)c1cc(-c2ccccc2)nc2ccccc12 | -0.3 | -12.4 | -9.1 | 17.0 | -1.6 | . | .
CC(C)CCOc1ccc(C(=O)N2CCCC2C(=O)O)cc1 (stereo unspecified) | -1.4 | -1.9 | 19.9* | 10.5 | 1.4 | 3.0 | 1.6
COc1c(O)cc2oc(-c3ccc(O)cc3)cc(=O)c2c1O | 0.4 | 2.4 | 0.1 | -6.6 | -3.4 | . | .
CC(NC(=O)C1CCCC1)C1CC2CCC1C2 (stereo unspecified) | -0.3 | -3.1 | 19.7* | -3.6 | -0.4 | 1.9 | 0.4
Cc1ccc(C(=O)c2ccccc2C(=O)OCC(=O)N2CCCC2)cc1 | -0.1 | 2.7 | 20.4* | -1.2 | 2.7 | 2.5 | 7.9
CCN(CCn1cccn1)C(=O)c1cc(COc2cc(C)ccc2C)on1 | -0.3 | 3.5 | -4.9 | 0.7 | 0.8 | . | .
O=C(Cn1cnc2ccccc2c1=O)Nc1ccc(S(=O)(=O)N2CCOCC2)cc1 | -0.3 | 2.1 | 18.9* | -2.8 | 0.2 | 0.1 | 3.0
CC(C)(C)S(=O)(=O)c1cnc(-c2ccccn2)nc1N | 0.3 | -2.8 | 19.8* | -0.8 | -4.3 | 5.1 | 1.0
O=C(OCC(=O)N1CCCC1=O)C1COc2ccccc2O1 (stereo unspecified) | 0.2 | -1.1 | -4.2 | 3.8 | -0.5 | . | .
O=C1CC2(CCN(C(=O)c3ccc(F)cc3)CC2)Oc2ccccc21 | -0.3 | -7.2 | -0.7 | 1.6 | -1.0 | . | .
COc1cccc(C(=O)N2CCN(C(=O)C3CCCO3)CC2)c1 (stereo unspecified) | 0.3 | 3.8 | 19.9* | -0.1 | -0.2 | 3.1 | 6.0
O=C(NCc1nc2ccccc2[nH]1)C1=C[C@H](C2CCCCC2)C[C@H](OCc2ccc(CO)cc2)O1 | 4.8 | -3.4 | 0.6 | -19.9 | 2.4 | . | .
CCCC(=O)NC(c1cccs1)c1cc(Cl)c2cccnc2c1O (stereo unspecified) | -0.3 | -12.8 | -7.4 | 31.6 | 5.6 | . | .
COc1ccc(C(=O)O/N=C(/c2ccccc2)c2ccncc2)cc1 | -1.0 | 5.7 | 1.0 | 29.1 | -0.5 | . | .
COCCN(CCOc1cc(C)cc(C)c1)Cc1ccc(Cl)cc1 | -0.5 | 1.5 | 20.0* | -8.4 | 1.8 | -4.1 | -1.5
O=C(Cn1c(NCCCO)nc2ccccc21)c1ccc([N+](=O)[O-])cc1 | -0.1 | -1.9 | 2.8 | -1.3 | 0.2 | . | .
Cc1cc(NC(=O)c2ccc(Br)o2)ccc1NC(=O)c1ccco1 | -2.3 | -0.5 | 19.0* | -5.1 | 2.3 | 2.4 | 3.7
COc1ccccc1NC(=O)N(C)C[C@H]1Oc2ncc(C#CCN(C)C)cc2C(=O)N([C@H](C)CO)C[C@H]1C | -0.8 | -12.9 | 20.5* | -1.8 | 0.0 | -0.2 | -1.0

Compound activity: PubChem BioAssay, several laboratories
